Source: ChEMBL document CHEMBL4130631, “Identification of the Histidine Residue in Vitamin D Receptor That Covalently Binds to Electrophilic Ligands” (J Med Chem, 2018)
Activity calls are given as the source filed them. The rule behind the calls is not given here.

Legend:
[1] = molecular target: T1, Vitamin D3 receptor (Homo sapiens, UniProt P11473); assay: Displacement of [3H]-1,25D3 from C-terminal GST-tagged human recombinant VDR LBD expressed in Escherichia coli BL21 (DE3) after 16 hrs by radioligand binding assay
T1 sequence (P11473 whole entry): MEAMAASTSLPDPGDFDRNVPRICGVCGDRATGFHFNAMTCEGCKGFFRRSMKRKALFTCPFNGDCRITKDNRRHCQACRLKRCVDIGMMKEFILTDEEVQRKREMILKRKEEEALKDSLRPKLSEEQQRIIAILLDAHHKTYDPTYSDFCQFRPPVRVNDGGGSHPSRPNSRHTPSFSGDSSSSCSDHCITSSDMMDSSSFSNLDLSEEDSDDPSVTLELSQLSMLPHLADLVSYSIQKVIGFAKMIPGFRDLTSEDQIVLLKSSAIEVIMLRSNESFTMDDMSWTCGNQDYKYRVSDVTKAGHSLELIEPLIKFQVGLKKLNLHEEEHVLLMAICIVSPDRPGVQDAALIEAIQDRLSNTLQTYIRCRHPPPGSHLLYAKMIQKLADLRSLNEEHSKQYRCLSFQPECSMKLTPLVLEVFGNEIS

[2] = molecular target: T2, Vitamin D3 receptor (Homo sapiens) (UniProt P11473); assay: Displacement of [3H]-1,25D3 from C-terminal GST-tagged human recombinant VDR LBD expressed in Escherichia coli BL21 (DE3) after 16 hrs by radioligand binding assay relative to 1,25D3
T2 sequence (whole entry): T1 sequence (P11473 whole entry)
Procedure, shortened: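 Competitive binding against [3H]-1,25D3 using human VDR-LBD expressed as C-terminal GST fusion from pGEX-VDR in E. coli BL21; IC50 derived.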

[3] = molecular target: T2, Vitamin D3 receptor (Homo sapiens); assay: Agonist activity at human full-length VDR expressed in African green monkey COS7 cells by osteopontin luciferase reporter gene assay; format: cell-based
Procedure, shortened: (§1)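 Dual luciferase reporter in Cos7 or HEK293 cells cotransfected with full-length human VDR plasmid (pCMX-hVDR), reporter carrying three copies of osteopontin VDRE (SPPx3-TK-Luc) and sea pansy luciferase control (pRL-CMV). Activity normalized to 1,25D3 set as 1: 10−8 M in Cos7, 10−9 M in HEK293.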

[4] = molecular target: T2, Vitamin D3 receptor (Homo sapiens); assay: Agonist activity at human full-length VDR expressed in HEK293 cells by osteopontin luciferase reporter gene assay; format: cell-based; procedure, shortened: as §1
[5] = molecular target: T3, Vitamin D3 receptor (Rattus norvegicus) (UniProt P13053); assay: Covalent binding affinity to rat VDR LBD (116 to 423 residues, 165-211 residues) at 5 equivalents after 30 hrs by ESI-MS analysis
T3 sequence (whole entry): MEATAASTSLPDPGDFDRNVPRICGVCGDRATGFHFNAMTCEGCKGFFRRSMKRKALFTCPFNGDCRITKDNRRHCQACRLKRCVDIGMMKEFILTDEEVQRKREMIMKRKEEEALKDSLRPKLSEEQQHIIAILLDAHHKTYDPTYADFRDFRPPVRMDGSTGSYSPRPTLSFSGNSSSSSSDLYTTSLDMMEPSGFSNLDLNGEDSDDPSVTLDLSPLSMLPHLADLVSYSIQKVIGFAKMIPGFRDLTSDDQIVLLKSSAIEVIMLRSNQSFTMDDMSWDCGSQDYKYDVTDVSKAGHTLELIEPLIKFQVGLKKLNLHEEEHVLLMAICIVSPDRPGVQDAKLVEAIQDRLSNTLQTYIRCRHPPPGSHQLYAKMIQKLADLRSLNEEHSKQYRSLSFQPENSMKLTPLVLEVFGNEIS

[6] = molecular target: T3, Vitamin D3 receptor (Rattus norvegicus); assay: Covalent binding affinity to rat VDR LBD (116 to 423 residues, 165-211 residues) at 5 equivalents by ESI-MS analysis
Procedure, shortened: (§2)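 Rat VDR-LBD (residues 116−423, Δ165−211) concentrated in 50 mM ammonium acetate pH 6.5, 10 μM, incubated with 5 equiv ligand at room temperature. Samples sampled over time (up to 6 h, or 24 h), infused at 30 μL/min, analysed by positive-ion ESI-MS, m/z 100−4000. Spectra deconvoluted to unmodified versus ligand-adduct protein mass peaks.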

[7] = molecular target: T3, Vitamin D3 receptor (Rattus norvegicus); assay: Covalent binding affinity to rat VDR LBD (116 to 423 residues, 165-211 residues) at 2 equivalents after 24 hrs by ESI-MS analysis
[8] = molecular target: T3, Vitamin D3 receptor (Rattus norvegicus); assay: Irreversible covalent binding affinity to rat VDR LBD (116 to 423 residues, 165-211 residues) at 2 equivalents after 24 hrs followed by compound wash out and subsequent addition of 10 equivalents of 1,25D3 and measured after 24 hrs by ESI-MS analysis
Procedure, shortened: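 Rat VDR-LBD (Δ165−211) incubated with ligand for 24 h; covalent adduct confirmed by ESI-MS, then buffer exchanged to ligand-free buffer and 10 equiv 1,25D3 added. Positive-ion ESI-MS read for retained modified versus exchanged protein peaks.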

[9] = molecular target: T3, Vitamin D3 receptor (Rattus norvegicus); assay: Covalent binding affinity to rat VDR LBD (116 to 423 residues, 165-211 residues) assessed as covalently modified protein level at 5 equivalents by ESI-MS analysis; conditions: TDE = time-dependent effect; procedure, shortened: as §2
[10] = molecular target: T3, Vitamin D3 receptor (Rattus norvegicus); assay: Covalent binding affinity to rat VDR LBD (116 to 423 residues, 165-211 residues) assessed as time duration for complete covalent bond formation with protein at 5 equivalents by ESI-MS analysis; procedure, shortened: as §2

IC50 [1]	Ratio IC50 [2]	Activity [3]	Activity [4]	Activity [5]	Activity [6]	Activity [7]	Activity [8]	Activity [9]	TIME [10]	SMILES
2.3 nM	0.022	Active	Active	Active	–	–	–	–	–	C=C1[C@H](O)CC(=C/C=C2\CCC[C@]3(C)[C@@H]([C@H](C)C(=O)/C=C/C=C/C)CC[C@@H]23)C[C@H]1O
1.1 nM	0.055	Active	Active	–	Active	Active	Active	Tde	1.5 h	C=CC(=O)CC[C@@H](C)[C@H]1CC[C@H]2/C(=C/C=C3C[C@@H](O)C(=C)[C@H](O)C3)CCC[C@]12C
1.8 nM	0.034	Active	Active	–	Active	Active	Active	Tde	3 h	C=C1[C@H](O)CC(=C/C=C2\CCC[C@]3(C)[C@@H]([C@H](C)CCC(=O)/C=C/C)CC[C@@H]23)C[C@H]1O
